Experimental data taken from ChEMBL document CHEMBL5376013, “Design, synthesis and biological evaluation of novel morpholinopyrimidine-5-carbonitrile derivatives as dual PI3K/mTOR inhibitors” (RSC Med Chem, 2024).

Tests used:
Assay type in all cases: functional
Details in all cases: read-out: GI
[1] = system: COLO 205; test: Antitumor activity against human COLO 205 cells assessed as growth inhibition at 10 uM relative to control
In short: (§1)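 After drug addition, plates were incubated 48 h at 37 °C under 5% CO2. Adherent cells were fixed with cold TCA (10% final, 60 min, 4 °C) and suspension cells with 16% final TCA. Staining used 0.4% SRB in 1% acetic acid, solubilized in 10 mM trizma, read at A515. Percent growth was calculated from time-zero, control and treated absorbances.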

[2] = system: NCI-H23; test: Antitumor activity against human NCI-H23 cells assessed as growth inhibition at 10 uM relative to control; in short: as §1
[3] = system: SK-OV-3; test: Antitumor activity against human SK-OV-3 cells assessed as growth inhibition at 10 uM relative to control
In short: (§2)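 Drug exposure 48 h at 37 °C, 5% CO2. Adherent cells fixed with cold TCA (10% final), suspension cells with TCA (16% final). Stained with 0.4% SRB in 1% acetic acid, dissolved in 10 mM Tris, A515. Growth relative to time-zero and untreated control.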

[4] = system: SK-MEL-5; test: Antitumor activity against human SK-MEL-5 cells assessed as growth inhibition at 10 uM relative to control; in short: as §2
[5] = system: NCI-H226; test: Antitumor activity against human NCI-H226 cells assessed as growth inhibition at 10 uM relative to control; in short: as §1
[6] = system: SR; test: Antitumor activity against human SR cells assessed as growth inhibition at 10 uM relative to control; in short: as §2
[7] = system: SF-268; test: Antitumor activity against human SF-268 cells assessed as growth inhibition at 10 uM relative to control; in short: as §1
[8] = system: NCI-H322M; test: Antitumor activity against human NCI-H322M cells assessed as growth inhibition at 10 uM relative to control; in short: as §1
[9] = system: OVCAR-4; test: Antitumor activity against human OVCAR-4 cells assessed as growth inhibition at 10 uM relative to control; in short: as §1
[10] = system: UACC-62; test: Antitumor activity against human UACC-62 cells assessed as growth inhibition at 10 uM relative to control; in short: as §2
[11] = system: U-251; test: Antitumor activity against human U-251 cells assessed as growth inhibition at 10 uM relative to control; in short: as §2
[12] = system: SK-MEL-28; test: Antitumor activity against human SK-MEL-28 cells assessed as growth inhibition at 10 uM relative to control; in short: as §2
[13] = system: KM12; test: Antitumor activity against human KM12 cells assessed as growth inhibition at 10 uM relative to control; in short: as §1
[14] = system: SF-295; test: Antitumor activity against human SF-295 cells assessed as growth inhibition at 10 uM relative to control; in short: as §1
[15] = system: T47D; test: Antitumor activity against human T47D cells assessed as growth inhibition at 10 uM relative to control; in short: as §2
[16] = system: MDA-MB-231; test: Antitumor activity against human MDA-MB-231 cells assessed as growth inhibition at 10 uM relative to control; in short: as §1
[17] = system: HT-29; test: Antitumor activity against human HT-29 cells assessed as growth inhibition at 10 uM relative to control; in short: as §1
[18] = system: SNB-19; test: Antitumor activity against human SNB-19 cells assessed as growth inhibition at 10 uM relative to control; in short: as §2
[19] = system: UACC-257; test: Antitumor activity against human UACC-257 cells assessed as growth inhibition at 10 uM relative to control; in short: as §2
[20] = system: A498; test: Antitumor activity against human A498 cells assessed as growth inhibition at 10 uM relative to control; in short: as §1
[21] = system: RXF 393; test: Antitumor activity against human RXF 393 cells assessed as growth inhibition at 10 uM relative to control; in short: as §1
[22] = system: HL-60; test: Antitumor activity against human HL-60 cells assessed as growth inhibition at 10 uM relative to control; in short: as §1
[23] = system: HOP-62; test: Antitumor activity against human HOP-62 cells assessed as growth inhibition at 10 uM relative to control; in short: as §1
[24] = system: SN12C; test: Antitumor activity against human SN12C cells assessed as growth inhibition at 10 uM relative to control; in short: as §2
[25] = system: HCC 2998; test: Antitumor activity against human HCC 2998 cells assessed as growth inhibition at 10 uM relative to control; in short: as §1
[26] = system: MDA-MB-435; test: Antitumor activity against human MDA-MB-435 cells assessed as growth inhibition at 10 uM relative to control; in short: as §1
[27] = system: Malme-3M; test: Antitumor activity against human Malme-3M cells assessed as growth inhibition at 10 uM relative to control; in short: as §1
[28] = system: EKVX; test: Antitumor activity against human EKVX cells assessed as growth inhibition at 10 uM relative to control; in short: as §1
[29] = system: UO-31; test: Antitumor activity against human UO-31 cells assessed as growth inhibition at 10 uM relative to control; in short: as §2
[30] = system: NCI-H460; test: Antitumor activity against human NCI-H460 cells assessed as growth inhibition at 10 uM relative to control; in short: as §1
[31] = system: NCI/ADR-RES; test: Antitumor activity against human NCI-ADR-RES cells assessed as growth inhibition at 10 uM relative to control; in short: as §1
[32] = system: NCI-H522; test: Antitumor activity against human NCI-H522 cells assessed as growth inhibition at 10 uM relative to control; in short: as §1
[33] = system: 786-0; test: Antitumor activity against human 786-0 cells assessed as growth inhibition at 10 uM relative to control; in short: as §1
[34] = system: SW-620; test: Antitumor activity against human SW-620 cells assessed as growth inhibition at 10 uM relative to control; in short: as §2
[35] = system: M14; test: Antitumor activity against human M14 cells assessed as growth inhibition at 10 uM relative to control; in short: as §1
[36] = system: SF-539; test: Antitumor activity against human SF-539 cells assessed as growth inhibition at 10 uM relative to control; in short: as §1
[37] = system: Hs-578T; test: Antitumor activity against human Hs-578T cells assessed as growth inhibition at 10 uM relative to control; in short: as §1
[38] = system: CAKI-1; test: Antitumor activity against human CAKI-1 cells assessed as growth inhibition at 10 uM relative to control; in short: as §1
[39] = system: HOP-92; test: Antitumor activity against human HOP-92 cells assessed as growth inhibition at 10 uM relative to control; in short: as §1
[40] = system: IGROV-1; test: Antitumor activity against human IGROV-1 cells assessed as growth inhibition at 10 uM relative to control; in short: as §1
[41] = system: TK-10; test: Antitumor activity against human TK-10 cells assessed as growth inhibition at 10 uM relative to control; in short: as §2
[42] = system: SNB-75; test: Antitumor activity against human SNB-75 cells assessed as growth inhibition at 10 uM relative to control; in short: as §2
[43] = system: HCT-116; test: Antitumor activity against human HCT-116 cells assessed as growth inhibition at 10 uM relative to control; in short: as §1
[44] = system: OVCAR-5; test: Antitumor activity against human OVCAR-5 cells assessed as growth inhibition at 10 uM relative to control; in short: as §1
[45] = system: RPMI-8226; test: Antitumor activity against human RPMI-8226 cells assessed as growth inhibition at 10 uM relative to control; in short: as §1
[46] = system: SK-MEL-2; test: Antitumor activity against human SK-MEL-2 cells assessed as growth inhibition at 10 uM relative to control; in short: as §1

**Q.** Which results are given for `N#Cc1c(-c2ccc(Cl)cc2)nc(N/N=C2/C(=O)Nc3ccc(Cl)cc32)nc1N1CCOCC1`?
**A.** inhibition of growth at 10 µM [1]: 1%; inhibition of growth at 10 µM [2]: 15.2%; inhibition of growth at 10 µM [3]: < 1%; inhibition of growth at 10 µM [4]: < 1%; inhibition of growth at 10 µM [5]: 10.5%; inhibition of growth at 10 µM [6]: < 1%; inhibition of growth at 10 µM [7]: < 1%; inhibition of growth at 10 µM [8]: < 1%; inhibition of growth at 10 µM [9]: < 1%; inhibition of growth at 10 µM [10]: < 1%; inhibition of growth at 10 µM [11]: < 1%; inhibition of growth at 10 µM [12]: < 1%; inhibition of growth at 10 µM [13]: < 1%; inhibition of growth at 10 µM [14]: < 1%; inhibition of growth at 10 µM [15]: < 1%; inhibition of growth at 10 µM [16]: 17.1%; inhibition of growth at 10 µM [17]: < 1%; inhibition of growth at 10 µM [18]: < 1%; inhibition of growth at 10 µM [19]: < 1%; inhibition of growth at 10 µM [20]: 26.9%; inhibition of growth at 10 µM [21]: < 1%; inhibition of growth at 10 µM [22]: < 1%; inhibition of growth at 10 µM [23]: < 1%; inhibition of growth at 10 µM [24]: < 1%; inhibition of growth at 10 µM [25]: < 1%; inhibition of growth at 10 µM [26]: < 1%; inhibition of growth at 10 µM [27]: 11.2%; inhibition of growth at 10 µM [28]: 13.9%; inhibition of growth at 10 µM [29]: 32.5%; inhibition of growth at 10 µM [30]: < 1%; inhibition of growth at 10 µM [31]: 11.7%; inhibition of growth at 10 µM [32]: < 1%; inhibition of growth at 10 µM [33]: < 1%; inhibition of growth at 10 µM [34]: < 1%; inhibition of growth at 10 µM [35]: < 1%; inhibition of growth at 10 µM [36]: < 1%; inhibition of growth at 10 µM [37]: < 1%; inhibition of growth at 10 µM [38]: < 1%; inhibition of growth at 10 µM [39]: 10.5%; inhibition of growth at 10 µM [40]: < 1%; inhibition of growth at 10 µM [41]: < 1%; inhibition of growth at 10 µM [42]: 31.3%; inhibition of growth at 10 µM [43]: < 1%; inhibition of growth at 10 µM [44]: < 1%; inhibition of growth at 10 µM [45]: < 1%; inhibition of growth at 10 µM [46]: < 1%
